Structures are written as SMILES.

For the first series, the species on record is Bos taurus. Nature of the series: Kinetic parameter Vmax value for Bovine spleen NTPDase1 hydrolysis. The series is classed as ADME. The following applies: cattle. In a few lines: (§1)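 Semipurified bovine spleen particulate NTPDase1 (about 1 μg protein), preincubated 3 min at 37 °C in 8 mM CaCl2, 5 mM tetramisole, 50 mM imidazole, 50 mM Tris pH 7.5. The reaction was started with substrate at 10–100 μM and stopped after 7 min with malachite green to read Pi release. Apparent Km and Vmax came from a Woolf–Augustinson–Hofstee plot; assays were run in triplicate.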
On to `Nc1nc(Cl)nc2c1ncn2[C@@H]1O[C@H](COP(=O)([O-])OP(=O)([O-])OP(=O)([O-])[O-])[C@@H](O)[C@H]1O.[Na+].[Na+].[Na+].[Na+]`, for which the Vmax – broadly, the top rate of the reaction or transport when substrate is in excess – is 1.9 µmol/min/mg.
For the compound `[BH3-]P(=O)(OC[C@H]1O[C@@H](n2cnc3c(N)nc(Cl)nc32)[C@H](O)[C@@H]1O)OP(=O)([O-])OP(=O)([O-])[O-].[Na+].[Na+].[Na+].[Na+]` (stereo partly drawn), the maximal velocity (Vmax) worked out at 0.88 µmol/min/mg.
As for `Nc1ncnc2c1ncn2[C@@H]1O[C@H](COP(=O)([O-])OP(=O)([O-])OP(=O)([O-])[O-])[C@@H](O)[C@H]1O.[Na+].[Na+].[Na+].[Na+]`, the Vmax was 2.4 µmol/min/mg.
`CSc1nc(N)c2ncn([C@@H]3O[C@H](COP(=O)([O-])OP(=O)([O-])OP(=O)([O-])[O-])[C@@H](O)[C@H]3O)c2n1.[Na+].[Na+].[Na+].[Na+]`: the Vmax came to 1.9 µmol/min/mg.
For `[BH3-]P(=O)(OC[C@H]1O[C@@H](n2cnc3c(N)ncnc32)[C@H](O)[C@@H]1O)OP(=O)([O-])OP(=O)([O-])[O-].[Na+].[Na+].[Na+].[Na+]` (stereo partly drawn), the maximal velocity (Vmax) was found to be 0.78 µmol/min/mg.
`[BH3-]P(=O)(OC[C@H]1O[C@@H](n2cnc3c(N)nc(SC)nc32)[C@H](O)[C@@H]1O)OP(=O)([O-])OP(=O)([O-])[O-].[Na+].[Na+].[Na+].[Na+]` (stereo partly drawn): the maximal velocity (Vmax) is 0.89 µmol/min/mg.

The subject of the next series is NTPDase1. The experiment in a line: Kinetic parameter Km value for Bovine spleen NTPDase1 hydrolysis. The series is classed as ADME, Bos taurus. Conditions: cattle. The essentials:
as §1
As for `Nc1nc(Cl)nc2c1ncn2[C@@H]1O[C@H](COP(=O)([O-])OP(=O)([O-])OP(=O)([O-])[O-])[C@@H](O)[C@H]1O.[Na+].[Na+].[Na+].[Na+]`, the Michaelis-Menten constant (Km) (in general, the substrate concentration at which the rate is half of its maximum) came out at 12.9 µM.
On the same count and under the same terms, next, `[BH3-]P(=O)(OC[C@H]1O[C@@H](n2cnc3c(N)nc(Cl)nc32)[C@H](O)[C@@H]1O)OP(=O)([O-])OP(=O)([O-])[O-].[Na+].[Na+].[Na+].[Na+]` (stereo partly drawn): 7.2 µM; `Nc1ncnc2c1ncn2[C@@H]1O[C@H](COP(=O)([O-])OP(=O)([O-])OP(=O)([O-])[O-])[C@@H](O)[C@H]1O.[Na+].[Na+].[Na+].[Na+]`: 15.9 µM.
Still for that read-out and setting: next, `CSc1nc(N)c2ncn([C@@H]3O[C@H](COP(=O)([O-])OP(=O)([O-])OP(=O)([O-])[O-])[C@@H](O)[C@H]3O)c2n1.[Na+].[Na+].[Na+].[Na+]`: 62 µM; `[BH3-]P(=O)(OC[C@H]1O[C@@H](n2cnc3c(N)ncnc32)[C@H](O)[C@@H]1O)OP(=O)([O-])OP(=O)([O-])[O-].[Na+].[Na+].[Na+].[Na+]` (stereo partly drawn): 13.8 µM; `[BH3-]P(=O)(OC[C@H]1O[C@@H](n2cnc3c(N)nc(SC)nc32)[C@H](O)[C@@H]1O)OP(=O)([O-])OP(=O)([O-])[O-].[Na+].[Na+].[Na+].[Na+]` (stereo partly drawn): 17.4 µM.

System in a further series: not listed separately
Nature of the series: Half life was determined. The series is classed as ADME.
Settings: not given
The essentials:
(§2)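 ³¹P NMR follow-up of hydrolysis at 37 °C. At pH 7.4 the diastereoisomeric mixture (tetrasodium salt) was held in Tris-HCl buffer and recorded for 3 weeks at 1–3 day intervals; hydrolysis came from Pγ (−7.5 ppm) versus inorganic phosphate (1.7 ppm) integrals. At pH 1.4 the sample was in KCl/HCl buffer with D2O, recorded for 17 h every 0.5 h; Pβ intensity versus time was fit to pseudo-first-order kinetics.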
On to `[BH3-]P(=O)(OC[C@H]1O[C@@H](n2cnc3c(N)nc(Cl)nc32)[C@H](O)[C@@H]1O)OP(=O)([O-])OP(=O)([O-])[O-].[Na+].[Na+].[Na+].[Na+]` (stereo partly drawn), for which the half-life – broadly, the time needed for the level to fall by half in the phase considered – turned out to be 2.7 h.

System in a further series: not listed separately
Nature of the series: Hydrolysis rate constant was determined. The series is classed as ADME.
Settings: not given
The essentials:
as §2
The compound `[BH3-]P(=O)(OC[C@H]1O[C@@H](n2cnc3c(N)nc(Cl)nc32)[C@H](O)[C@@H]1O)OP(=O)([O-])OP(=O)([O-])[O-].[Na+].[Na+].[Na+].[Na+]` (stereo partly drawn) had a Hydrolysis rate constant of 7.2e-05 s⁻¹.

The target in the next series is P2Y purinoceptor 1 (Rattus norvegicus, UniProt P49651). Nature of the series: Agonists activity was evaluated by release of [Ca2+] release of HEK 293 cells stably transfected with rat-brain P2Y purinoceptor 1 (P2Y1-R). The series is classed as functional, cell-based, HEK293.
Sequence of P2Y purinoceptor 1 (P49651 whole entry): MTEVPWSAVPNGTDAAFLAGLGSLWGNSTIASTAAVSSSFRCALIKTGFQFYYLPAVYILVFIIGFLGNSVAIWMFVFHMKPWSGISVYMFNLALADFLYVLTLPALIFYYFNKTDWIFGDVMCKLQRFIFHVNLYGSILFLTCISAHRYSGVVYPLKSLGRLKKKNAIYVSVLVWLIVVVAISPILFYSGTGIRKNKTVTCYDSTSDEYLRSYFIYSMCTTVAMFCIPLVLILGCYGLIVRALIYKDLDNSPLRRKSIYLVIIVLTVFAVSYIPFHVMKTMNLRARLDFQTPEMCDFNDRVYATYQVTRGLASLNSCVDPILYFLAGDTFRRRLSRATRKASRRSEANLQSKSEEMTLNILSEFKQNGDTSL
Settings: not given
The essentials:
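HEK293 cells stably expressing rat brain P2Y1 receptor, grown on coverslips, loaded 30 min with 2 μM Fura 2-AM in HEPES-buffered saline pH 7.4. Continuous superfusion with 35 °C HBS containing varying nucleotide concentrations. Single-cell fluorescence at 340/380 nm excitation, 500 nm emission. EC50 from concentration–response of ΔF340/F380, averaged over 60–100 cells; at least three separate experiments; ATP as reference.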
Regarding `CSc1nc(N)c2ncn([C@@H]3O[C@H](COP(=O)([O-])OP(=O)([O-])OP(=O)([O-])[O-])[C@@H](O)[C@H]3O)c2n1.[Na+].[Na+].[Na+].[Na+]`, the midpoint of the response, the EC50, lay at 1 nM.
On the same count and under the same terms, next, `[BH3-]P(=O)(OC[C@H]1O[C@@H](n2cnc3c(N)ncnc32)[C@H](O)[C@@H]1O)OP(=O)([O-])OP(=O)([O-])[O-].[Na+].[Na+].[Na+].[Na+]` (stereo partly drawn): 200 nM.
The same measure, in the same setting: next, `[BH3-]P(=O)(OC[C@H]1O[C@@H](n2cnc3c(N)nc(SC)nc32)[C@H](O)[C@@H]1O)OP(=O)([O-])OP(=O)([O-])[O-].[Na+].[Na+].[Na+].[Na+]` (stereo partly drawn): 2.6 nM.

System in another series: not listed separately
Nature of the series: Half life was determined. Conditions: pH 1.4, 37 °C.
As to `[BH3-]P(=O)(OC[C@H]1O[C@@H](n2cnc3c(N)nc(SC)nc32)[C@H](O)[C@@H]1O)OP(=O)([O-])OP(=O)([O-])[O-].[Na+].[Na+].[Na+].[Na+]` (stereo partly drawn), the half-life was 5.9 h.

The record behind these values is ChEMBL document CHEMBL1135666, “Adenosine 5'-O-(1-boranotriphosphate) derivatives as novel P2Y(1) receptor agonists” (J Med Chem, 2002).
